Test results published in ChEMBL document CHEMBL1137378, “Antibacterial agent discovery using thymidylate synthase biolibrary screening” (J Med Chem, 2006).
pKi: −log10 of the molar value. Values after ≈ are worked out from the molar mass of the structure shown.

How the values were obtained:
[1] = test system: Staphylococcus saprophyticus; assay: Antibacterial activity against Staphylococcus saprophyticus ATCC 15305; type: functional
Method in brief: (§1)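 Wild-type strain panel (18 Gram-positive and Gram-negative strains). Bacteria grown in Mueller-Hinton broth at 37 °C for 24 h. Exponentially growing cultures diluted in sterile liquid medium to a final inoculum of about 1 × 10⁴ CFU/mL, then exposed to increasing compound concentrations. MIC taken as the lowest concentration with no evident bacterial growth.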

Vero [2] = assay: Cytotoxicity against Vero cells measured as percent of cell growth at 50 mg/L relative to control by MTT assay; type: functional, Chlorocebus sabaeus
Method in brief: (§2)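 VERO cells grown in MEM with 5% heat-inactivated (56 °C, 30 min) FCS, penicillin, streptomycin and L-glutamine. Cultures were watched for 2 days and live cells counted. Cells were then exposed to increasing compound concentrations; wells with cells only served as control. After 24 h, mitochondrial dehydrogenase activity was read by MTT. Trypan blue exclusion was also run.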

Vero [3] = assay: Cytotoxicity against Vero cells measured as percent of cell growth at 3.12 mg/L relative to control by MTT assay; type: functional, Chlorocebus sabaeus; method in brief: as §2
Listeria monocytogenes [4] = assay: Antibacterial activity against Listeria monocytogenes 5; type: functional; method in brief: as §1
Listeria monocytogenes [5] = assay: Antibacterial activity against Listeria monocytogenes 7; type: functional; method in brief: as §1
Homo sapiens = species on record: Homo sapiens; assay: Selectivity Index, Ki for human dihydrofolate reductase/Ki for human thymidylate synthase
Vero [6] = assay: Cytotoxicity against Vero cells measured as percent of cell growth at 1.56 mg/L relative to control by MTT assay; type: functional, Chlorocebus sabaeus; method in brief: as §2
Vero [7] = assay: Cytotoxicity against Vero cells measured as percent of cell growth at 25 mg/L relative to control by MTT assay; type: functional, Chlorocebus sabaeus; method in brief: as §2
Escherichia coli [8] = assay: Antibacterial activity against Escherichia coli 292; type: functional; method in brief: as §1
Vero [9] = assay: Cytotoxicity against Vero cells measured as percent of cell growth at 12.05 mg/L relative to control by MTT assay; type: functional, Chlorocebus sabaeus; method in brief: as §2
Staphylococcus aureus [10] = assay: Antibacterial activity against Staphylococcus aureus ATCC 29213; type: functional; method in brief: as §1
Staphylococcus aureus [11] = assay: Antibacterial activity against Staphylococcus aureus 341; type: functional; method in brief: as §1
Vero [12] = assay: Cytotoxicity against Vero cells measured as percent of cell growth at 6.25 mg/L relative to control by MTT assay; type: functional, Chlorocebus sabaeus; method in brief: as §2
Thymidylate synthase [13] = target: T1, Thymidylate synthase (Cryptococcus neoformans var. neoformans B-3501A, UniProt P0CS13); assay: Inhibition of Cryptococcus neoformans thymidylate synthase
T1 sequence (P0CS13 whole entry): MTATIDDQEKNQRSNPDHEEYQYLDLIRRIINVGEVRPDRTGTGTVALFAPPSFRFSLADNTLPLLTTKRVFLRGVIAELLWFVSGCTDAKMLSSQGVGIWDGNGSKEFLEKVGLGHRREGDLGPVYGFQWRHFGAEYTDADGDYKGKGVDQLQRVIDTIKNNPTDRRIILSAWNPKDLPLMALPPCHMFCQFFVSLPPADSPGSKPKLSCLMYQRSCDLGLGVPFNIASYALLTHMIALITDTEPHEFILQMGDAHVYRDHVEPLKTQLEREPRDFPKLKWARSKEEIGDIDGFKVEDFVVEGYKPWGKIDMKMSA

Enterococcus faecalis = assay: Antibacterial activity against Enterococcus faecalis ATCCC29212; type: functional; method in brief: as §1
Citrobacter = assay: Antibacterial activity against Citrobacter 224; type: functional; method in brief: as §1
Staphylococcus aureus [14] = assay: Antibacterial activity against Staphylococcus aureus K28; type: functional; method in brief: as §1
[15] = test system: Staphylococcus haemolyticus; assay: Antibacterial activity against Staphylococcus haemolyticus ATCC 2997; type: functional; method in brief: as §1
Dihydrofolate reductase = target: T2, Dihydrofolate reductase (Homo sapiens, UniProt P00374); assay: Inhibition of human dihydrofolate reductase
T2 sequence (P00374 whole entry): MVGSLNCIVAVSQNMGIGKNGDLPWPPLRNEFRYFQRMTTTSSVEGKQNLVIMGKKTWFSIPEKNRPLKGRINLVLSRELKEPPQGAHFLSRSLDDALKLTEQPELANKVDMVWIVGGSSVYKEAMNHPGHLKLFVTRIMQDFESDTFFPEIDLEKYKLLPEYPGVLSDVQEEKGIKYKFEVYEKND
Method in brief: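 Purified human DHFR assayed spectrophotometrically at 25 °C by the fall in A340 on DHF reduction. Ki from steady-state kinetics.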

Listeria monocytogenes [16] = assay: Antibacterial activity against Listeria monocytogenes 8; type: functional; method in brief: as §1
Listeria monocytogenes [17] = assay: Antibacterial activity against Listeria monocytogenes 3; type: functional; method in brief: as §1
Streptococcus = assay: Antibacterial activity against Streptococcus 42; type: functional; method in brief: as §1
[18] = Specificity Index, Ki for human thymidylate synthase/Ki for Cryptococcus neoformans thymidylate synthase
Method in brief: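 Specificity index is Ki of hTS divided by Ki of the pathogen TS (LcTS, EcTS or CnTS). Each enzyme was purified to >95% and assayed spectrophotometrically at 340 nm, 20 °C. Buffer was TES 50 mM pH 7.4 with MgCl2, formaldehyde, EDTA and 2-mercaptoethanol, plus dUMP 100 µM, mTHF 140 µM and enzyme 0.07 µM.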

Listeria monocytogenes [19] = assay: Antibacterial activity against Listeria monocytogenes ATCC 4428; type: functional; method in brief: as §1
Listeria monocytogenes [20] = assay: Antibacterial activity against Listeria monocytogenes 4; type: functional; method in brief: as §1
Escherichia coli [21] = assay: Antibacterial activity against Escherichia coli 256; type: functional; method in brief: as §1
Thymidylate synthase [22] = target: Thymidylate synthase (Escherichia coli, UniProt C3SWJ7); assay: Inhibition of Escherichia coli thymidylate synthase
Chain of Thymidylate synthase (Escherichia coli, UniProt C3SWJ7) (C3SWJ7 whole entry): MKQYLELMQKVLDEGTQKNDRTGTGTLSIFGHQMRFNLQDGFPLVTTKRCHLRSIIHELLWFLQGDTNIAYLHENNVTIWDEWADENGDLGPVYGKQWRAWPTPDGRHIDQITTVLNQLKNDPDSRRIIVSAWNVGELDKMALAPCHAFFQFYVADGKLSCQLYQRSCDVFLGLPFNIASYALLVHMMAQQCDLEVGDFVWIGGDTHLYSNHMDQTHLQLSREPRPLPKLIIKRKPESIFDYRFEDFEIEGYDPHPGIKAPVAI

[23] = Specificity Index, Ki for human thymidylate synthase/Ki for Escherichia coli thymidylate synthase
[24] = Specificity Index, Ki for human thymidylate synthase/Ki for Lactobacillus casei thymidylate synthase
Listeria monocytogenes [25] = assay: Antibacterial activity against Listeria monocytogenes 6; type: functional; method in brief: as §1
Staphylococcus aureus [26] = assay: Antibacterial activity against Staphylococcus aureus 343; type: functional; method in brief: as §1
Thymidylate synthase [27] = target: T3, Thymidylate synthase (Lactobacillus casei, UniProt P00469); assay: Inhibition of Lactobacillus casei thymidylate synthase; set-up: species or system Lacticaseibacillus casei
T3 sequence (P00469 whole entry): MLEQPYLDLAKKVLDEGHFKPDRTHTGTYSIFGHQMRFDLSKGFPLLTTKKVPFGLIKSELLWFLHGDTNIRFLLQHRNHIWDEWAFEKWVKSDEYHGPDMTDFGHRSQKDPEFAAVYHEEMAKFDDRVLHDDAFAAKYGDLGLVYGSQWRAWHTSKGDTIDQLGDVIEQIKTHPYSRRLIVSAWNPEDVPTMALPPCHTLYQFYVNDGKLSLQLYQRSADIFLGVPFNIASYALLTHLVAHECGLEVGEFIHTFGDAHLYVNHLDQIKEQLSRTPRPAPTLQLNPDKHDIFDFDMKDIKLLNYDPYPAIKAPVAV

Thymidylate synthase [28] = target: Thymidylate synthase (Homo sapiens, UniProt P04818); assay: Inhibition of human thymidylate synthase
Chain of Thymidylate synthase (Homo sapiens, UniProt P04818) (P04818 whole entry): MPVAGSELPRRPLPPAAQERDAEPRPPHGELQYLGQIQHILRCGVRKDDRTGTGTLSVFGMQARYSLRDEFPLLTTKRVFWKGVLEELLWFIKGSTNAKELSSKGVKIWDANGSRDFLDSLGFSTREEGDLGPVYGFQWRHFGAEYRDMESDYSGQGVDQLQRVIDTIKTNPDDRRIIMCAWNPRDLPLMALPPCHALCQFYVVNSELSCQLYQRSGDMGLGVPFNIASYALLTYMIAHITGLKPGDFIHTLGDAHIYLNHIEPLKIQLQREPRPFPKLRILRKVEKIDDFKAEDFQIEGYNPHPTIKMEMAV

| SMILES | MIC [1] [µg/mL] | MIC (Listeria monocytogenes [4]) [µg/mL] | MIC (Listeria monocytogenes [5]) [µg/mL] | Selectivity index (Homo sapiens) | MIC (Escherichia coli [8]) [µg/mL] | MIC (Staphylococcus aureus [10]) [µg/mL] | MIC (Staphylococcus aureus [11]) [µg/mL] | pKi (Thymidylate synthase [13]) | MIC (Enterococcus faecalis) [µg/mL] | MIC (Citrobacter) [µg/mL] | MIC (Staphylococcus aureus [14]) [µg/mL] | MIC [15] [µg/mL] | pKi (Dihydrofolate reductase) | MIC (Listeria monocytogenes [16]) [µg/mL] | MIC (Listeria monocytogenes [17]) [µg/mL] | Ratio Ki [18] | pKi (Thymidylate synthase [22]) | Ratio Ki [23] | Ratio Ki [24] | pKi (Thymidylate synthase [28]) | also measured |
| --- | --- | --- | --- | --- | --- | --- | --- | --- | --- | --- | --- | --- | --- | --- | --- | --- | --- | --- | --- | --- | --- |
| O=C1OC(c2ccc(O)c(Br)c2)(c2ccc(O)c(Br)c2)c2ccc(Cl)c3cccc1c23 | 1 (≈ 1.78 µM) | 5 (≈ 8.92 µM) | 2.5 (≈ 4.46 µM) | < 0.05 | > 25 | 2.5 (≈ 4.46 µM) | 2.5 (≈ 4.46 µM) | 5.39 | 5 (≈ 8.92 µM) | > 25 | 2.5 (≈ 4.46 µM) | 5 (≈ 8.92 µM) | 4.89 | 5 (≈ 8.92 µM) | 5 (≈ 8.92 µM) | > 60 | 5.39 | > 60 | > 306 |  | Activity (Vero [2]): 61%; Activity (Vero [3]): 95%; Activity (Vero [6]): 96%; Activity (Vero [7]): 85%; Activity (Vero [9]): 97%; Activity (Vero [12]): 97%; MIC (Streptococcus): 1 µg/mL (≈ 1.78 µM); MIC (Listeria monocytogenes [19]): 1 µg/mL (≈ 1.78 µM); MIC (Listeria monocytogenes [20]): 2.5 µg/mL (≈ 4.46 µM); MIC (Escherichia coli [21]): > 25 µg/mL; MIC (Listeria monocytogenes [25]): 2.5 µg/mL (≈ 4.46 µM); MIC (Staphylococcus aureus [26]): 1 µg/mL (≈ 1.78 µM) |
| O=C1OC(c2ccc(O)c(I)c2)(c2ccc(O)c(I)c2)c2c1ccc1ccccc21 |  |  |  | < 0.01 |  |  |  | 5.35 |  |  |  |  | 5.41 |  |  | > 54 | 5.82 | > 163 | > 123 | < 3.61 | pKi (Thymidylate synthase [27]): 5.70 |
| O=C1OC(c2ccc(O)cc2)(c2ccc(O)cc2)c2c1ccc1ccccc21 |  |  |  | < 1 |  |  |  | 6.40 |  |  |  |  |  |  |  | > 330 | 5.36 | > 30 | > 12 | < 3.88 |  |
| O=C1OC(c2ccc(O)c(Br)c2)(c2ccc(O)c(Br)c2)c2cccc3cccc1c23 | 5 (≈ 9.5 µM) | 5 (≈ 9.5 µM) | 1 (≈ 1.9 µM) | 3 | > 50 | 5 (≈ 9.5 µM) | 5 (≈ 9.5 µM) | 4.89 | 10 (≈ 19 µM) | > 50 | 5 (≈ 9.5 µM) | 5 (≈ 9.5 µM) | 4.82 | 5 (≈ 9.5 µM) | 2.5 (≈ 4.75 µM) | 0.4 | 6.05 | 5 | 1 | 5.33 | Activity (Vero [2]): 41%; Activity (Vero [3]): 100%; Activity (Vero [6]): 100%; Activity (Vero [7]): 84%; Activity (Vero [9]): 100%; Activity (Vero [12]): 100%; pKi (Thymidylate synthase [27]): 5.17; MIC (Streptococcus): 5 µg/mL (≈ 9.5 µM); MIC (Listeria monocytogenes [19]): 5 µg/mL (≈ 9.5 µM); MIC (Listeria monocytogenes [20]): 5 µg/mL (≈ 9.5 µM); MIC (Escherichia coli [21]): > 50 µg/mL; MIC (Listeria monocytogenes [25]): 5 µg/mL (≈ 9.5 µM); MIC (Staphylococcus aureus [26]): 5 µg/mL (≈ 9.5 µM) |
| O=C1OC(c2ccc(O)c(F)c2)(c2ccc(O)c(F)c2)c2cccc3cccc1c23 |  |  |  |  |  |  |  |  |  |  |  |  | 4.38 |  |  |  |  |  |  |  |  |
| O=C1OC(c2cc(Cl)c(O)c(Cl)c2)(c2cc(Cl)c(O)c(Cl)c2)c2cccc3cccc1c23 |  |  |  | 5 |  |  |  | 5.48 |  |  |  |  | 4.55 |  |  | 2 | 5.28 | 1 | 3 | 5.24 | pKi (Thymidylate synthase [27]): 5.70 |
| O=C1OC(c2ccc(O)cc2)(c2ccc(O)cc2)c2ccc3ccccc3c21 |  |  |  |  |  |  |  | 6.22 |  |  |  |  | 4.46 |  |  |  |  |  |  |  |  |
| O=C1OC(c2ccc(O)c(F)c2)(c2ccc(O)c(F)c2)c2ccc(Cl)c3cccc1c23 | 10 (≈ 22.8 µM) | 10 (≈ 22.8 µM) | 10 (≈ 22.8 µM) | < 0.05 | > 50 | 10 (≈ 22.8 µM) | 10 (≈ 22.8 µM) | 5.19 | 25 (≈ 57 µM) | > 50 | 10 (≈ 22.8 µM) | 10 (≈ 22.8 µM) | 4.92 | 25 (≈ 57 µM) | 10 (≈ 22.8 µM) | > 38 | 5.96 | > 223 | > 136 |  | MIC (Streptococcus): 10 µg/mL (≈ 22.8 µM); MIC (Listeria monocytogenes [19]): 10 µg/mL (≈ 22.8 µM); MIC (Listeria monocytogenes [20]): 10 µg/mL (≈ 22.8 µM); MIC (Escherichia coli [21]): > 50 µg/mL; MIC (Listeria monocytogenes [25]): 10 µg/mL (≈ 22.8 µM); MIC (Staphylococcus aureus [26]): 10 µg/mL (≈ 22.8 µM) |
